The text below walks through data of ChEMBL document CHEMBL1147262, “Cytotoxic constituents of Aspergillus terreus from the rhizosphere of Opuntia versicolor of the Sonoran Desert” (J Nat Prod, 2003).

Experiment [1] deals with NCI-H460. In words: Cytotoxicity against human NCI-H460 cells at 10 ug/mL after 48 hrs by MTT assay. The experiment is classed as functional, cell-based. In general terms: Formazan colour is commonly taken as a measure of viable cells.
The subject of experiment [2] is MCF7. In words: Cytotoxicity against human MCF7 cells at 10 ug/mL after 48 hrs by MTT assay. It is filed as functional, cell-based.
Experiment [3] relates to SF-268. The experiment is described as follows: Cytotoxicity against human SF268 cells at 10 ug/mL after 48 hrs by MTT assay. The experiment is classed as functional, cell-based.
Experiment [4] has as its system NCI-H460. In words: Cytotoxicity against human NCI-H460 cells after 48 hrs by MTT assay. The experiment is classed as functional, cell-based. Conditions: NCI-H460, 48 h. In short, it runs like this: (§1)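 MCF-7, NCI-H460 and SF-268 cells were exposed to serial dilutions for 48 h in RPMI 1640 with 10% fetal bovine serum. Viability was read by MTT colorimetric assay, and IC50 was taken as the concentration giving 50% inhibition of proliferation/survival.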

In experiment [5] the test system is MCF7. In words: Cytotoxicity against human MCF7 cells after 48 hrs by MTT assay. The experiment is classed as functional, cell-based. The conditions noted are these: MCF7, 48 h. Put shortly:
as §1

The test system of experiment [6] is SF-268. The experiment is described as follows: Cytotoxicity against human SF268 cells after 48 hrs by MTT assay. It is filed as functional, cell-based. The conditions noted are these: SF-268, 48 h. Put shortly: as §1
For experiment [7], the system named is NCI-H460. In words: Cell cycle arrest in human NCI-H460 cells assessed as accumulation at G1 phase at 10 ug/mL by flow cytometry. The experiment is classed as functional. In short, it runs like this:
(§2)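 NCI-H460 cells taken at 75-85% confluency, seeded at 2.5 × 10^5 cells per 60 mm dish and left to reattach overnight. Treated overnight in complete RPMI 1640 at 10 µg/mL final (test agents) or 0.1 µM final (positive control), with DMSO ≤0.1 vol %. Harvested by trypsin, PBS-rinsed, resuspended in Krishan's buffer, then DNA-content flow cytometry gave G1/S/G2/M percentages.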

The test system of experiment [8] is NCI-H460. In words: Cell cycle arrest in human NCI-H460 cells assessed as accumulation at S phase at 10 ug/mL by flow cytometry. The experiment is classed as functional. Put shortly:
as §2
(Flow cytometry measures light scatter and fluorescence of single cells or particles in a stream.)

Experiment [9] has as its system NCI-H460. In words: Cell cycle arrest in human NCI-H460 cells assessed as accumulation at G2/M phase at 10 ug/mL by flow cytometry. It is filed as functional. In short, it runs like this:
as §2

Experiment [10] concerns NCI-H460. In words: Cell cycle arrest in human NCI-H460 cells assessed as accumulation at G1 phase at 0.1 uM by flow cytometry. It is filed as functional. Put shortly: as §2
Experiment [11] deals with NCI-H460. The experiment is described as follows: Cell cycle arrest in human NCI-H460 cells assessed as accumulation at S phase at 0.1 uM by flow cytometry. The experiment is classed as functional. In short, it runs like this: as §2
The test system of experiment [12] is NCI-H460. The experiment is described as follows: Cell cycle arrest in human NCI-H460 cells assessed as accumulation at G2/M phase at 0.1 uM by flow cytometry. It is filed as functional. In short, it runs like this: as §2
Experiment [13] deals with NCI-H460. The experiment is described as follows: Cell cycle arrest in human NCI-H460 cells assessed as accumulation at S phase at 3 uM by flow cytometry.
Experiment [14] relates to NCI-H460. In words: Cell cycle arrest in human NCI-H460 cells assessed as accumulation at G1 phase at 3 uM by flow cytometry.
The test system of experiment [15] is NCI-H460. In words: Cell cycle arrest in human NCI-H460 cells assessed as accumulation at G2/M phase at 3 uM by flow cytometry.

SMILES strings stand for the structures. Active and inactive are the calls of the source. No cut-off for these calls is given here.

On to `CC1C(=O)C[C@H]2[C@@H]3CC[C@H](C(=O)O)[C@]12CC3(C)C` (stereo partly specified), for which the outcome in the experiment on NCI-H460 [1], with MCF7 [2] and with SF-268 [3] was inactive.

Turning to `COC[C@H]1C(=O)C[C@H]2[C@@H]3CC[C@H](C(=O)O)[C@]12CC3(C)C`, the IC50 in the experiment on NCI-H460 [4] is 19.4 µM; in the experiment on MCF7 [5] it was 20.6 µM; in the experiment with SF-268 [6] it was 21.4 µM. Besides, the Activity with NCI-H460 [7] amounted to 44.3%; in the experiment on NCI-H460 [8], 21.4%; in the experiment on NCI-H460 [9], 34.3%.

Consider `CC1(C)C[C@]23[C@@H](C(=O)O)CC[C@H]1[C@@H]2CC(=O)[C@@H]3CO`, for which the values for the IC50 with NCI-H460 [4], in the experiment with MCF7 [5] and with SF-268 [6] were 14.5 µM, 16.5 µM and 7.8 µM, respectively.

In turn, `CC(=O)O[C@H]1C(=O)[C@@]2(C)[C@H]([C@H](OC(=O)c3ccccc3)[C@]3(O)C[C@H](OC(=O)[C@H](O)[C@@H](NC(=O)c4ccccc4)c4ccccc4)C(C)=C1C3(C)C)[C@]1(OC(C)=O)CO[C@@H]1C[C@@H]2O` [PACLITAXEL] displayed an IC50 in the experiment with MCF7 [5] of 0.0112 µM. For the same compound, the Activity in the experiment with NCI-H460 [10] was 15.5%; with NCI-H460 [11], 14%; in the experiment with NCI-H460 [12] it was 70.5%.

On to `COC1=C(c2ccccc2)C(=O)C(OC)=C(c2ccccc2)C1=O` [BETULINAN A], for which the IC50 in the experiment with NCI-H460 [4] was found to be 58.4 µM; in the experiment with MCF7 [5], 8.7 µM; with SF-268 [6], 28 µM.

For the compound `C=CC(C)(C)c1[nH]c2ccccc2c1C1=C(OC)C(=O)C(c2c[nH]c3ccccc23)=C(OC)C1=O`, the figures for the IC50 in the experiment with NCI-H460 [4], in the experiment with MCF7 [5] and in the experiment with SF-268 [6] were 24.2 µM, 4.1 µM and 25.7 µM, respectively.

For `CC1(C)C[C@]23[C@@H]4COC(=O)[C@H]2CC[C@H]1[C@@H]3CC4=O` [QUADRONE], the figures for the IC50 in the experiment on NCI-H460 [4], in the experiment on MCF7 [5] and in the experiment on SF-268 [6] were 12.4 µM, 14.3 µM and 16.9 µM, respectively. For the same compound, the Activity is on record as 38.8% in the experiment with NCI-H460 [7], 6.3% in the experiment with NCI-H460 [8] and 54.8% in the experiment with NCI-H460 [9].

As for `COC(=O)C1(c2c[nH]c3ccccc23)C(=O)C(OC)=C(c2c[nH]c3ccccc23)C1=O` (stereo unspecified) [ASTERREDIONE], the IC50 in the experiment on NCI-H460 [4] was 17.4 µM; with MCF7 [5], 25.2 µM; in the experiment on SF-268 [6], 20.7 µM.

With `C=C1C(=O)C[C@H]2[C@@H]3CC[C@H](C(=O)OC)[C@]12CC3(C)C`, the values for the 50% inhibitory concentration (IC50) in the experiment on NCI-H460 [4], with MCF7 [5] and in the experiment with SF-268 [6] were 9.4 µM, 16.7 µM and 10.2 µM, respectively.

Consider `COC1=C(c2c[nH]c3ccccc23)C(=O)C(OC)=C(c2c[nH]c3ccccc23)C1=O` [ASTERRIQUINONE D], for which the values for the half-maximal inhibitory concentration (IC50) with NCI-H460 [4], with MCF7 [5] and with SF-268 [6] were 19.9 µM, 17.7 µM and 15.8 µM, respectively.

As for `C=C1C(=O)C[C@H]2[C@@H]3CC[C@H](C(=O)O)[C@]12CC3(C)C`, the IC50 in the experiment on NCI-H460 [4] came out at 10.6 µM; in the experiment with MCF7 [5], 24.1 µM; in the experiment on SF-268 [6] it was 14.7 µM. In addition, the Activity turned out to be 40.7% in the experiment on NCI-H460 [7], 16% in the experiment with NCI-H460 [8] and 43.7% with NCI-H460 [9].

In the case of `COC(=O)Nc1nc2cc(C(=O)c3cccs3)ccc2[nH]1` [NOCODAZOLE], the results for the Activity in the experiment with NCI-H460 [13], with NCI-H460 [14] and in the experiment on NCI-H460 [15] were 6.9%, 13% and 80.1%, respectively.

In general, IC50 refers to the concentration at which inhibition is half-maximal. A low value points to greater potency.
